Assays:
Mus musculus [1] = species on record: Mus musculus; assay: Effect of compound on serum Alkaline phosphatase levels in mice at mid dose 2 on day 65; format: functional
How it was run: (§1)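 Male B6D2F1 mice dosed daily by oral gavage in corn oil at low, mid 1, mid 2 or high dose. Blood sampled on set days (8, 29, 36, 65) for clinical chemistry, serum alkaline phosphatase and triglycerides. Group mean ± SD reported as % relative to vehicle 1; significance p < 0.05 versus corn oil vehicle.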

Mus musculus [2] = species on record: Mus musculus; assay: Effect of compound on thymus to body weight ratios in mice at mid dose 1 on day 65; format: functional
How it was run: (§2)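 Male B6D2F1 mice were dosed daily by gavage in corn oil, with TTNPB given at 0.1–0.8 or 0.01/0.05 mg/kg/day. Thymus-to-body weight ratio (×1000) was taken at necropsy on day 65 against vehicle 1, or on day 25 for the 0.01/0.05 groups against vehicle 2. Mean ± SD of 4–8 animals, reported as % difference from vehicle.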

Mus musculus [3] = species on record: Mus musculus; assay: Calculated 30-day maximally tolerated dose based on 10% weight loss in mice at mid dose 2; format: functional
Mus musculus [4] = species on record: Mus musculus; assay: Approximate day to 10% weight loss in mice at high dose; format: functional
How it was run: (§3)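 Male B6D2F1 mice dosed daily by gavage in corn oil; body weights followed to termination (day 65, or day 25 for TTNPB 0.01/0.05 mg/kg/day groups) and compared with the matching vehicle group. Value is approximate day of onset of 10% body weight reduction versus vehicle.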

Mus musculus [5] = species on record: Mus musculus; assay: Effect of compound on right testicle to body weight ratios in mice at mid dose 2 on day 65; format: functional
How it was run: (§4)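 Male B6D2F1 mice dosed daily by gavage with compound in corn oil; vehicle 1 (corn oil) controls run to termination on day 65. Low, mid 1, mid 2 and high dose groups, with dosage increases partway through the study. Organ-to-body weight ratios (×1000) taken at necropsy on day 65, reported as mean ± SD for 4 to 8 animals and as % difference from vehicle.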

Mus musculus [6] = species on record: Mus musculus; assay: Approximate day to 10% weight loss in mice at low dose; format: functional; how it was run: as §3
Mus musculus [7] = species on record: Mus musculus; assay: Effect of compound on thymus to body weight ratios in mice at mid dose 2 on day 65; format: functional; how it was run: as §2
Mus musculus [8] = species on record: Mus musculus; assay: Effect of compound on adrenal to body weight ratios in mice at mid dose 1 on day 65; format: functional; how it was run: as §4
Mus musculus [9] = species on record: Mus musculus; assay: Effect of compound on right testicle to body weight ratios in mice at low dose on day 65; format: functional; how it was run: as §4
Mus musculus [10] = species on record: Mus musculus; assay: Effect of compound on adrenal to body weight ratios in mice at mid dose 2 on day 65; format: functional; how it was run: as §4
Mus musculus [11] = species on record: Mus musculus; assay: Approximate day to 10% weight loss in mice at mid dose 2; format: functional; how it was run: as §3
Mus musculus [12] = species on record: Mus musculus; assay: Total dose of 10% weight loss in mice at mid dose 2; format: functional
Mus musculus [13] = species on record: Mus musculus; assay: Effect of compound on Spleen to body weight ratios in mice at mid dose 1 on day 65; format: functional; how it was run: as §4
Mus musculus [14] = species on record: Mus musculus; assay: Average number of fractures per mouse at mid dose 2
Mus musculus [15] = species on record: Mus musculus; assay: Effect of compound on serum triglycerides levels in mice at mid dose 1 on day 29; format: functional
How it was run: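 Male B6D2F1 mice were gavaged daily with compound in corn oil at low, mid 1, mid 2 or high dose. Serum triglycerides and circulating white blood cells were measured on the stated day (8, 29, 36, 65). Values are group mean ± SD expressed as % relative to corn-oil vehicle, with significance at p ≤ 0.05.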

Mus musculus [16] = species on record: Mus musculus; assay: Approximate day to 10% weight loss in mice at mid dose 1; format: functional; how it was run: as §3
Mus musculus [17] = species on record: Mus musculus; assay: Calculated 30-day maximally tolerated dose based on 10% weight loss in mice at low dose; format: functional
[18] = Mortality rate in mice in mid dose 1; format: ADME; details: mouse, in vivo
How it was run: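 Male B6D2F1 mice given compound daily by gavage in corn oil at the stated dose levels, with corn oil vehicle controls. Deaths counted as animals found dead or sacrificed moribund, with day(s) of death recorded. Heteroarotinoid groups ran to day 65 and low-dose reference groups to day 25.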

Mus musculus [19] = species on record: Mus musculus; assay: Calculated 30-day maximally tolerated dose based on 10% weight loss in mice at high dose; format: functional
Mus musculus [20] = species on record: Mus musculus; assay: Effect of compound on serum triglycerides levels in mice at high dose on day 29; format: functional; how it was run: as §1
Mus musculus [21] = species on record: Mus musculus; assay: Total dose of 10% weight loss in mice at low dose; format: functional
Mus musculus [22] = species on record: Mus musculus; assay: Effect of compound on adrenal to body weight ratios in mice at low dose on day 65; format: functional; how it was run: as §4
Mus musculus [23] = species on record: Mus musculus; assay: Effect of compound on serum Alkaline phosphatase levels in mice at low dose on day 65; format: functional; how it was run: as §1
Mus musculus [24] = species on record: Mus musculus; assay: Effect of compound on Spleen to body weight ratios in mice at mid dose 2 on day 65; format: functional; how it was run: as §4
CC-B = assay: Relative transcriptional activation activity relative to t-RA; format: functional, Homo sapiens
How it was run: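 CC-B reporter cells (CC-1 cervical line carrying a CAT gene under a RARE with a tk promoter) were seeded at 4×10^5 cells/well in MEM with nonessential amino acids, pyruvate and 10% FBS, the serum lots having negligible t-RA by HPLC. Triplicate cultures were screened at 10^-6 M with 0.1% DMSO final. After 48 h, CAT activity ([3H]acetyl-CoA) per mg protein was taken as treated/control and expressed relative to t-RA. Average of three experiments.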

Mus musculus [25] = species on record: Mus musculus; assay: Average number of fractures per mouse at low dose
Mus musculus [26] = species on record: Mus musculus; assay: Total dose of 10% weight loss in mice at mid dose 1; format: functional
Mus musculus [27] = species on record: Mus musculus; assay: Effect of compound on right testicle to body weight ratios in mice at mid dose 1 on day 65; format: functional; how it was run: as §4
Mus musculus [28] = species on record: Mus musculus; assay: Average number of fractures per mouse at high dose
Mus musculus [29] = species on record: Mus musculus; assay: Total dose of 10% weight loss in mice at high dose; format: functional
Mus musculus [30] = species on record: Mus musculus; assay: Effect of compound on thymus to body weight ratios in mice at low dose on day 65; format: functional; how it was run: as §2
Mus musculus [31] = species on record: Mus musculus; assay: Calculated 30-day maximally tolerated dose based on 10% weight loss in mice at mid dose 1; format: functional
Mus musculus [32] = species on record: Mus musculus; assay: Effect of compound on serum Alkaline phosphatase levels in mice at high dose on day 36; format: functional; how it was run: as §1

C/C(=C\c1ccc(C(=O)O)cc1)c1ccc2c(c1)C(C)(C)CCO2
Activity (Mus musculus [1]): 134.8 | Activity (Mus musculus [2]): 1.3 | Max tolerated dose (Mus musculus [3]): 7.4 mg/kg | Activity (Mus musculus [4]): 36 | Activity (Mus musculus [5]): 1.9 | Activity (Mus musculus [6]): >65 | Activity (Mus musculus [7]): 0.9 | Activity (Mus musculus [8]): 0.4 | Activity (Mus musculus [9]): 1.9 | Activity (Mus musculus [10]): 0.3 | Activity (Mus musculus [11]): 41 | Dose (Mus musculus [12]): 220.6 mg/kg | Activity (Mus musculus [13]): 5 | Activity (Mus musculus [14]): 3.4 | Activity (Mus musculus [15]): 175.9 | Activity (Mus musculus [16]): 51 | Max tolerated dose (Mus musculus [17]): >4.9 mg/kg | Mortality [18]: 0 day of death | Max tolerated dose (Mus musculus [19]): 9.4 mg/kg | Activity (Mus musculus [20]): 192 | Dose (Mus musculus [21]): 147.1 mg/kg | Activity (Mus musculus [22]): 0.3 | Activity (Mus musculus [23]): 115 | Activity (Mus musculus [24]): 7.1 | Relative activity (CC-B): 31 | Activity (Mus musculus [25]): 0.4 | Dose (Mus musculus [26]): 190.2 mg/kg | Activity (Mus musculus [27]): 2 | Activity (Mus musculus [28]): 1.3 | Dose (Mus musculus [29]): 280.8 mg/kg | Activity (Mus musculus [30]): 1.5 | Max tolerated dose (Mus musculus [31]): 6.3 mg/kg | Activity (Mus musculus [32]): 86.3
